According to ChEMBL document CHEMBL1649548, “Pharmacodynamics of SMP-601 (PTZ601) against vancomycin-resistant Enterococcus faecium and methicillin-resistant Staphylococcus aureus in neutropenic murine thigh infection models” (Antimicrob Agents Chemother, 2009):
Values after ≈ are worked out from the molar mass of the structure shown. Active and inactive are the calls of the source. No cut-off for these calls is given here.

Experiments:
Enterococcus faecium [1] = experiment: Antibacterial activity against vancomycin-resistant Enterococcus faecium TL-3273 at 0.5 to 8 ug/mL by time-kill analysis in presence of 1% carrageenan; type: functional, organism-based
Enterococcus faecium [2] = experiment: Antibacterial activity against vancomycin-resistant Enterococcus faecium TL-3273 infected in ICR mouse assessed as reduction in bacterial burden at 2.5 to 640 mg/kg, sc in presence of 1% carrageenan; type: functional, organism-based
Procedure, shortened: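 Male ICR mice made neutropenic with cyclophosphamide sc (150 mg/kg day −4, 100 mg/kg day −1). Thighs inoculated with ~10^5–10^6 CFU/ml in BHIB plus 1% carrageenan, 2 h before therapy. Total 2.5–640 mg/kg sc over 24 h in 1–12 divided doses, each with cilastatin 100 mg/kg. Thighs homogenised at 24 h, CFU plated; two mice (four thighs) per group.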

[3] = Protein binding in mouse serum at 100 ug/ml by ultrafiltration method; type: ADME, cell-free; conditions: read-out: PB (converted)
[4] = Protein binding in mouse serum at 30 ug/ml by ultrafiltration method; type: ADME, cell-free; conditions: read-out: PB (converted)
[5] = Protein binding in mouse serum at 10 ug/ml by ultrafiltration method; type: ADME, cell-free; conditions: read-out: PB (converted)
Enterococcus faecium [6] = experiment: Antibacterial activity against vancomycin-resistant Enterococcus faecium TL-3273 by broth microdilution method; type: functional
Procedure, shortened: (§1)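 CLSI broth microdilution in cation-adjusted Mueller-Hinton broth; final inoculum approx. 10^5 CFU/well.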

Enterococcus faecium [7] = experiment: Antibacterial activity against vancomycin-resistant Enterococcus faecium TL-3621 by broth microdilution method; type: functional; procedure, shortened: as §1
Staphylococcus aureus [8] = experiment: Antibacterial activity against methicillin-resistant Staphylococcus aureus SP-12249 by broth microdilution method; type: functional; procedure, shortened: as §1
Staphylococcus aureus [9] = experiment: Antibacterial activity against methicillin-resistant Staphylococcus aureus TL-3677 by broth microdilution method; type: functional; procedure, shortened: as §1
[10] = fT>MIC required for bacteriostatic effect in vancomycin-resistant Enterococcus faecium TL-3273-infected mouse; type: functional
Procedure, shortened: (§2)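 Neutropenic ICR mice (cyclophosphamide), thighs inoculated with ~10^5–10^6 CFU/ml in BHIB with 1% carrageenan 2 h before therapy. Total 2.5–640 mg/kg sc over 24 h in 1–12 doses, with cilastatin 100 mg/kg.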

[11] = fT>MIC required for inducing 1-log killing effect in vancomycin-resistant Enterococcus faecium TL-3273-infected mouse; type: functional; procedure, shortened: as §2
[12] = fT>MIC required for inducing 2-log killing effect in vancomycin-resistant Enterococcus faecium TL-3273-infected mouse; type: functional; procedure, shortened: as §2
[13] = fT>MIC required for bacteriostatic effect in vancomycin-resistant Enterococcus faecium TL-3621-infected mouse; type: functional; procedure, shortened: as §2
[14] = fT>MIC required for inducing 1-log killing effect in vancomycin-resistant Enterococcus faecium TL-3621-infected mouse; type: functional; procedure, shortened: as §2
[15] = fT>MIC required for inducing 2-log killing effect in vancomycin-resistant Enterococcus faecium TL-3621-infected mouse; type: functional; procedure, shortened: as §2
[16] = fT>MIC required for bacteriostatic effect in methicillin-resistant Staphylococcus aureus SP-12249-infected mouse; type: functional
[17] = fT>MIC required for inducing 1-log killing effect in methicillin-resistant Staphylococcus aureus SP-12249-infected mouse; type: functional
[18] = fT>MIC required for inducing 2-log killing effect in methicillin-resistant Staphylococcus aureus SP-12249-infected mouse; type: functional
[19] = fT>MIC required for bacteriostatic effect in methicillin-resistant Staphylococcus aureus TL-3677-infected mouse; type: functional
[20] = fT>MIC required for inducing 1-log killing effect in methicillin-resistant Staphylococcus aureus TL-3677-infected mouse; type: functional
[21] = fT>MIC required for inducing 2-log killing effect in methicillin-resistant Staphylococcus aureus TL-3677-infected mouse; type: functional

For `C[C@H]1C=C(c2csc(SC3=C(C(=O)O)N4C(=O)[C@H]([C@@H](C)O)[C@H]4[C@H]3C)n2)CN1` [RAZUPENEM], the Activity (Enterococcus faecium [1]) was “Active”, the Activity (Enterococcus faecium [2]) was “Active” and the fraction unbound at 100 ug/ml [3] was 0.22. It also gave a fraction unbound at 30 ug/ml [4] of 0.24, a fraction unbound at 10 ug/ml [5] of 0.25 and an MIC (Enterococcus faecium [6]) of 2 µg/mL (≈ 4.91 µM). The MIC (Enterococcus faecium [7]) was 2 µg/mL (≈ 4.91 µM), the MIC (Staphylococcus aureus [8]) was 1 µg/mL (≈ 2.45 µM) and the MIC (Staphylococcus aureus [9]) was 0.12 µg/mL (≈ 0.294 µM). The “fT>MIC” value [10] was 9%, the “fT>MIC” value [11] was 12% and the “fT>MIC” value [12] was 16%. The “fT>MIC” value [13] was 10%, the “fT>MIC” value [14] was 14% and the “fT>MIC” value [15] was 19%. For the same compound, the “fT>MIC” value [16] was 23%, the “fT>MIC” value [17] was 30% and the “fT>MIC” value [18] was 37%. For the same compound, the “fT>MIC” value [19] was 23%, the “fT>MIC” value [20] was 27% and the “fT>MIC” value [21] was 32%.
